# Assay results collected from several papers.
# Lines come from different studies, so protocols differ.
# Cell line: MDA-MB-231
# Effect on: cell growth or viability
Structure (SMILES),test,setting,GI50 [nM]
Cc1cc2c(cc1N1C(=O)c3cccc4c(CCCO)ccc(c34)C1=O)n(C)c(=O)n2C (racemic),resazurin,,> 10000
CC(=O)c1c(C)c2cnc(Nc3ccc(N4CCNCC4)cn3)nc2n(C2CCCC2)c1=O,resazurin,,250
CCOc1c(OC)cc(CN2CCc3cc(OS(N)(=O)=O)c(OC)cc3C2)cc1OC,WST-1,96 h,70
COc1ccc(OC)c(CN2CCc3cc(OS(N)(=O)=O)c(OC)cc3C2)c1,WST-1,96 h,1850
COc1cccc2c1C(=O)c1c(O)c3c(c(O)c1C2=O)C[C@@](O)(C(=O)CO)C[C@@H]3O[C@H]1C[C@H](N)[C@H](O)[C@H](C)O1,MTT,72 h,53.3
COc1cc2c(cc1OS(N)(=O)=O)CCN(Cc1ccc(OC)c(OC)c1OC)C2,WST-1,96 h,11900
COc1cc2c(cc1OS(N)(=O)=O)CCN(Cc1cc(Cl)c(OC)c(OC)c1)C2,WST-1,96 h,40
COc1ccc(OC)c(CN2CCc3cc(O)c(OC)cc3C2)c1,WST-1,96 h,37000
COc1cc2c(cc1O)CCN(Cc1cc(Br)c(OC)c(OC)c1)C2,WST-1,96 h,200
COc1cc2c(cc1O)CC[C@@H]1[C@@H]2CC[C@]2(C)[C@@H](O)CC[C@@H]12,,48 h,1700
